Rev-erbA mod – modulators of human Rev-erb alpha DNA binding; 0.79% of 370,000 active; Rev-erbα–FITC-DNA binding, fluorescence polarization, 90 min; P20393; activity, % at 10 µM; AID 1259318;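 active = activity above about 14%, limit read from the data; passing the limit was not always enough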;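 note: 0% = DMSO wells with 35 nM protein and 100% = DMSO wells with 750 nM protein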
CSN deneddyl inh – blocks human CSN-mediated cullin deneddylation; Purified CSN, SCF-Nedd8-OG deneddylation, fluorescence polarization; inhibition, % at 12.5 µM; 0.38% of 360,000 active;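 active = pattern-corrected inhibition above about 35%, with an unprinted fluorescence ratio check between 0.5 and 1.5, limit read from the data, passing the limit was not always enough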;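 note: 0% = enzyme with substrate and 100% = substrate without enzyme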
Target sequence (Q92905 whole entry, looked up, one chain of several): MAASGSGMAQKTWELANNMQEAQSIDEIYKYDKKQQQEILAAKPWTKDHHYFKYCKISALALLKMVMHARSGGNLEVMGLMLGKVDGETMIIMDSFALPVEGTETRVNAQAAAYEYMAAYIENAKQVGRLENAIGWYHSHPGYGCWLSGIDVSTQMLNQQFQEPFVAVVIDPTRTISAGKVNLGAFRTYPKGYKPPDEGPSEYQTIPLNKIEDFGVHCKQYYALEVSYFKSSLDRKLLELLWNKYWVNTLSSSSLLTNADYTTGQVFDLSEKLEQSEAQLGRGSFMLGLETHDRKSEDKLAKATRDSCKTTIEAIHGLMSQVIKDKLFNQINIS
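Test system: purified human Csn5 enzyme expressed in HEK293T cells. Amount: 0.24 nM enzyme. Reagent: SCFSkp2-Nedd8OG substrate at 10 nM final. Schedule: 90 min incubation of compound, enzyme and substrate at room temperature. Detection: fluorescence polarization. Read-out: % inhibition of substrate cleavage by Csn5.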
HNF4A DNA FP – change in binding of human HNF4 alpha to DNA | P41235 | HNF4a-FITC DNA binding, fluorescence polarization, 1 h | activity change, % at 10 µM | 0.3% of 360,000 active; in the data active = activity change above about 30%, passing the limit was not always enough
aDG glyco up – increases alpha dystroglycan glycosylation | Pro5-aDG cells, alpha-DG glycosylation AlphaScreen (IIH6); 0% Pro5, 100% B10-LARGE cell signal | activation, % at 10 µM | 0.22% of 360,000 active;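 active = activation of at least 8% versus controls, or a plate z-score of at least 8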;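 note: Pro5 are CHO cells carrying HIG-tagged alpha-DG that lacks glycosylation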
NR1D1 mod conf – confirmation of modulators of human Rev-erb alpha DNA binding. shares compounds with Rev-erbA mod. activation, % at 25 µM. AID 1259319. Rev-erb alpha FITC-DNA binding, fluorescence polarization, 90 min. 61% of 3,000 active;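 active = activation at or above a set limit, or at least 3 SD above the negative control mean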;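 note: 0% = 35 nM protein with DMSO and 100% = 750 nM protein high control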
RORg DNA counter – counter-screen for Rev-erb alpha modulators: RORgamma DNA binding | shares compounds with Rev-erbA mod | purified RORgamma protein-FITC-DNA binding, fluorescence polarization | IC50, µM | 8% of 910 active | AID 1259320;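 active = Compounds whose fitted half-maximal concentration for disrupting protein-DNA binding is below 10 micromolar; the record names Rev-erb in its text, so the target is in doubt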
* = called active by the depositor; i = inactive; x = no result given; + = active, no number. The list is not random: actives were taken first. Their share in the collection is about 1.5%.

SMILES	Rev-erbA mod	CSN deneddyl inh	HNF4A DNA FP	aDG glyco up	NR1D1 mod conf	others
COc1cc(C(=O)Nc2nnc(-c3sccc3C)s2)cc(OC)c1OC	93*	59*	7	0	117*	RORg DNA counter=>40
Cc1cc(=O)oc2c(C)cc(C(C)(C)C)cc12	27*	6	-4	0	26*
COCC(=O)N(C)[C@H]1C[C@H]2c3[nH]c4c(-c5ccc6c(c5)OCO6)cccc4c3CCN2C(=O)[C@H]1[C@H](C)O	4	x	x	x	x
O=C(Nc1ccc2c(c1)COC2=O)c1ccc(Cl)c(Cl)c1	48*	3	-1	0	27*
COC(=O)[C@]12C[C@H](CC(=O)N3CCCC3)C(=O)N(Cc3ccc(Cl)cc3Cl)C1=C[C@H](COCc1ccccc1)O[C@@H]2C	3	x	x	x	x
O=C(Nc1ccccc1F)c1cccc(C(=O)Nc2ccccc2F)c1	41*	0	-1	0	-3
Cc1ccc(Nc2nc(C)cc(C)c2C#N)c(C)c1	-9	4	0	0	x
O=C(OCCN1C(=O)c2cccc3c(N4CCOCC4)ccc(c23)C1=O)c1ccc(Cl)cc1Cl	260*	-58	-37	1	206*	RORg DNA counter=4.5*
COC(=O)CSc1nc(N)c(C#N)c(-c2ccc(O)cc2)c1C#N	-5	3	2	0	x
COc1ccc(C(=O)c2ccc(-c3ccc(OC)cc3)nc2)cc1	18	0	1	0	x
CCOc1ccccc1NC(=O)CSc1ncnc2c1oc1ccccc12	+	-6	0	0	+
CCCCNC(=O)C1(C(=O)C2CC2)CC(C(=O)OCC)=NO1 (stereo not drawn)	-2	x	x	x	x
CCCCCC(=O)O[C@]1(C(C)=O)CCC2C3CCC4=CC(=O)CC[C@]4(C)C3CC[C@@]21C (stereo partly drawn)	-5	x	x	x	x
Cc1cc(N(C)C)cc(C)c1N=Nc1cc[n+]([O-])cc1	27*	-2	8	0	24*
Cc1cccc(C)c1-n1cccc1/C=C1/C(=N)N2C(=NC1=O)SN=C2S(C)(=O)=O	0	5	-2	0	x
CCOC(=O)c1c(-c2ccc(-c3ccccc3)cc2)csc1NC(=O)c1cccc(N2C(=O)CCC2=O)c1	43*	-5	5	0	29*
O=c1c2c3c(sc2nc(NCCO)n1Cc1ccco1)CCCCC3	0	2	-1	-1	x
COC(=O)[C@]12C[C@H](CC(=O)NCC3CCCCC3)C(=O)N(Cc3ccc(Cl)cc3Cl)C1=C[C@H](C(C)C)O[C@@H]2C1CC1	-7	x	x	x	x
Cc1ccc(C(c2sc3nc(C)nn3c2O)N2CCN(CCO)CC2)cc1 (stereo not drawn)	17*	6	1	0	6
CN(CCO)c1cccc2c1S(=O)(=O)N(Cc1cn(Cc3ccccc3C(F)(F)F)nn1)Cc1ccccc1O2	-5	x	x	x	x
O=C(Nc1nnc(SCc2ccccc2)s1)c1cccc([N+](=O)[O-])c1	-2	-15	3	0	x
Cn1c(N)c(C(=O)CSc2nn(-c3ccc(F)cc3)c(=S)s2)c(=O)n(C)c1=O	42*	5	7	0	42*	RORg DNA counter=>40
Cc1ccc2[nH]c(C)c(/C=C/c3cc[n+](C)cc3)c2c1	235*	108	166	0	182*	RORg DNA counter=>40
Cc1cc(NC(=O)CSc2cc(C)c3ccccc3n2)no1	23*	-1	-2	0	4
COc1cccc(N2CCN(C(=O)CCCCCn3c(=S)[nH]c4cc5c(cc4c3=O)OCO5)CC2)c1	-16	1	0	0	x
SMILES	Rev-erbA mod	CSN deneddyl inh	HNF4A DNA FP	aDG glyco up	NR1D1 mod conf	others
CCCCCCCCN1CN2Cc3ccccc3C2CS1(=O)=O (stereo not drawn)	9	x	x	x	x
CC(C)(C)c1ccc(-c2nnc(SCC3CCCCO3)n2-c2ccc(Cl)cc2)cc1 (stereo not drawn)	8	x	x	x	x
COC(=O)[C@]1(Cc2ccccc2)N[C@H](c2ccc(-c3cc(C(C)=O)cs3)cc2)[C@@H]2C(=O)N(C)C(=O)[C@@H]21	23*	-1	-2	0	12
Cc1cccc(NC(=O)c2cc(NC(=O)c3ccco3)ccc2N2CCCCC2)c1	10	2	1	0	x
COC(=O)C12C=C3CC(C)=C3C(=O)N1Cc1[nH]c3ccccc3c1C2 (stereo not drawn)	0	x	x	x	x
COC(=O)c1ccc(N/C=C/C(=O)c2ccc(OC)c(OC)c2)cc1	23*	1	1	0	12
CCc1cc2cc(C)c(C)cc2nc1SCC(=O)Nc1cc(C)on1	36*	-2	0	0	2
Oc1c(C2=NCCNC(C(F)(F)F)=C2)ccc2ccccc12	18*	-9	-1	-1	7
O=C(N[C@@H]1C[C@@H]2O[C@@H](CO)CC[C@@H]2O[C@@H]1CCc1ccc(-c2cccnc2)cc1)c1cccc(F)c1	0	x	x	x	x
COc1ccccc1-c1ccc2c(c1)C(C)(Cc1ccc(Cl)cc1)C(=O)N2 (stereo not drawn)	-5	-3	4	0	x
Cc1cc2c(s1)c1cnn(Cc3c(Cl)ccc(C)c3F)c(=O)c1n2C	233*	x	x	x	81*	RORg DNA counter=>40
CCOc1ccc(CCNC(=O)c2cc(-c3ccccc3)c(N3CCOCC3)s2)cc1	91*	-2	0	0	80*	RORg DNA counter=>40
CCn1c(=O)c(C(=O)Nc2ccccc2S(N)(=O)=O)c(O)c2ccccc21	20*	-1	-4	0	17
CC[n+]1ccccc1/C=C1\Sc2ccc(C)cc2N1C	5	4	1	0	x
CC(C)(C)NC(=O)c1cc2c(ccc3ccccc32)oc1=O	37*	-5	1	0	25*
CC(=O)Nc1cccc(-c2cc(NC=O)c3ncc(-c4ccc(C(C)=O)cc4)n3c2)c1	-7	7	9	0	x
COc1ccc(-c2cc(-c3ccc(Br)cc3)nc3ncnn23)cc1OC	25*	6	0	0	8
O=C(c1ccccc1)N1N=C(c2ccccc2)CC1c1ccccc1 (stereo not drawn)	3	2	-2	0	x
O=C(CCn1nnc2ccccc21)Nc1nnc(-c2ccccc2F)s1	28*	7	3	0	17
N=C(SC1CC(=O)N(c2ccc(F)cc2)C1=O)N1N=C(c2ccccc2)CC1c1ccccc1 (stereo not drawn)	19*	-8	1	0	0
COc1ccc(-c2cc(C(=O)N(C3CCCCC3)C3CCCCC3)no2)cc1	10	x	x	x	x
COc1cc(C=C2C(=O)c3ccccc3C2=O)cc(OC)c1OC	4	-1	3	1	x
COc1ccc(-c2cc(C(F)(F)F)n3ncc(C(=O)NCC4CCCO4)c3n2)cc1OC (stereo not drawn)	28*	-4	12	0	31*
CC(=O)Nc1sc(C)c(C)c1C(=O)OCC(=O)NCc1ccc(Cl)cc1	24*	2	0	0	9
COc1ccc(/C=C/S(=O)(=O)NC2CCCC2)c(CNC(=O)OC(C)(C)C)c1	2	x	x	x	x

High-throughput results from PubChem.
